Several values for one entry are separate records, joined by “and”; a condition that tells them apart may be missing. Equal entries are not always repeated.
What was measured:
[1] = test system: microtubules; assay: Single-molecule TIRF of TAT-GFP scanning on microtubules; type: binding; conditions: for Effect on TAT-GFP microtubule scanning: saturating concentration of MAP
[2] = test system: microtubules; type: biochemical; conditions: for Effect on microtubule acetylation by TAT: saturating concentration of MAP
[3] = test system: tubulin; assay: Tubulin acetylation assay; type: biochemical
[4] = test system: microtubules; assay: Microtubule acetylation assay; type: biochemical; conditions: bulk measurements
[5] = molecular target: microtubules; assay: TAT binding to microtubules in sedimentation assays; conditions: read-out: Kd for microtubules, Figure S3B and C
[6] = test system: unpolymerized tubulin; assay: TAT-tubulin complex formation by analytical ultracentrifugation; type: binding; conditions: TAT concentrations as high as 40 µM
[7] = test system: dolastatin-induced tubulin rings; assay: Stacking of dolastatin-induced tubulin rings by TAT; conditions: Figures S3D, S3E
[8] = test system: tubulin polymers; assay: TAT activity with tubulin polymers of diverse geometries; type: biochemical; conditions: Figure 3A, N≥3
Method in brief: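 Microtubule substrate was stabilized with 20 µM taxol. Negative-stain EM confirmed dolastatin-10 rings, Zn sheets and microtubules under the reaction conditions. Values are means ± S.E.M. (N≥3), compared by t-test.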

[9] = test system: microtubules; assay: Immunofluorescence of acetylation distribution on microtubules; type: biochemical; conditions: taxol stabilized microtubules; antibody specific for acetylated tubulin; Figure 4
Method in brief: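 Recombinant TAT acetylated taxol-stabilized microtubules in vitro. Excess enzyme was used at a 10:1 TAT:tubulin molar ratio and sampled over a time course. Marks were detected by immunofluorescence. Line-scans were taken along microtubules in the acetylated-tubulin channel. End analysis at 15 s averaged 25 line-scans from the tip to 5 µm inward.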

[10] = test system: TAT; conditions: ref Friedmann et al., 2012; cited from earlier work
[11] = test system: microtubules and tubulin; assay: Acetylation activity of TAT mutants with microtubules and tubulin; type: biochemical; conditions: Figure 2C
[12] = test system: S. cerevisiae microtubules; assay: Single-molecule TIRF of TAT-GFP on S. cerevisiae microtubules; type: binding, Saccharomyces cerevisiae; conditions: purified S. cerevisiae microtubules and engineered with human C-terminal tails
[13] = test system: microtubules; assay: Activity of bead-coupled biotinylated TAT with microtubules; type: biochemical; conditions: 1 µm streptavidin beads; Figure 6A
Method in brief: (§1)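 Biotinylated TAT was either immobilized on 1 µm diameter streptavidin beads or left free in solution. Each form was reacted with tubulin or with microtubules. Activity was normalized to the free enzyme. About 15% unpolymerized tubulin was present in the microtubule reactions.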

[14] = test system: tubulin; assay: Activity of bead-coupled biotinylated TAT with tubulin; type: biochemical; conditions: 1 µm streptavidin beads; Figure 6A
Method in brief: as §1

B1: doublecortin: microtubule binding protein covering the fenestration at the vertices between four tubulin dimers (protein)
chain: MELDFGHFDERDKTSRNMRGSRMNGLPSPTHSAHCSFYRTRTLQALSNEKKAKKVRFYRNGDRYFKGIVYAVSSDRFRSFDALLADLTRSLSDNINLPQGVRYIYTIDGSRKIGSMDELEEGESYVCSSDNFFKKVEYTKNVNPNWSVNVKTSANMKAPQSLASSNSAQARENKDFVRPKLVTIIRSGVKPRKAVRVLLNKKTAHSFEQVLTDITEAIKLETGVVKKLYTLDGKQVTCLHDFFGDDDVFIACGPEKFRYAQDDFSLDENECRVMKGNPSATAGPKASPTPQKTSAKSPGPMRRSKSPADSGNDQDANGTSSSQLSTPKSKQSPISTPTSPGSLRKHKDLYLPLSLDDSDSLGDSM
In the case of B1, the “Effect on TAT-GFP microtubule scanning” value ([1]; Figure 5F) is reported as “no effect” and the “Effect on microtubule acetylation by TAT” value ([2]; Figure 5F) is reported as “no effect”.

B2: TAT: Homo sapiens TAT (1–196) expressed in Escherichia coli as a GST-fusion (protein)
chain: MEFPFDVDALFPERITVLDQHLRPPARRPGTTTPARVDLQQQIMTIIDELGKASAKAQNLSAPITSASRMQSNRHVVYILKDSSARPAGKGAIIGFIKVGYKKLFVLDDREAHNEVEPLCILDFYIHESVQRHGHGRELFQYMLQKERVEPHQLAIDRPSQKLLKFLNKHYNLETTVPQVNNFVIFEGFFAHQHRP
modifications: left off: GST, end not stated, state not stated
In the case of B2, the “Catalytic rate with tubulin” value [3] is reported as 0.4 h⁻¹, the “Acetylation rate with microtubules” value [4] is reported as ~1.6 h⁻¹ and the Kd [5] is reported as ~44 µM. The “Stable complex formation with unpolymerized tubulin” value [6] was “undetectable”, the “Stacking of dolastatin-induced tubulin rings” value [7] was “promotes stacking of dolastatin-induced tubulin rings in a dose-dependent manner” and the “TAT activity with microtubules vs unpolymerized tubulin” value [8] was “largest activity enhancement over unpolymerized tubulin is seen with microtubules”. For the same molecule, the “Total microtubule length scanned, subtilisin-treated vs untreated microtubules” value ([1]; 50 microtubules, Figure 5F) was “covers the same total microtubule length”, the “Interaction time (τ), labeled spastin” value ([1]; microtubules coated with DyLight 550 labeled spastin, ATPγS) was 1.5 s and the “Average microtubule length scanned” value ([1]; undecorated microtubules, Figure S5B) was 2.9 µm. The Maximum scan excursion ([1]; undecorated microtubules, excursions up to, Figure S5B) was “up to 10.4 µm”, the “Acetylation of unmodified microtubules vs brain microtubules” value ([2]; Figures S5G and S5H) was “as effectively as brain microtubules” and the “Microtubule acetylation after removal of C-terminal tails” value ([2]; subtilisin microtubules, Figure 5F) was “unaffected by removal of the C-terminal tails”. The “Distribution of acetylation along microtubule” value [9] was “acetylates along the entire microtubule without a preference for ends” and the Km [10] was ~32 µM.

B3: kinesin: motor domain of kinesin-5 (protein)
chain: MASQPNSSAKKKEEKGKNIQVVVRCRPFNLAERKASAHSIVECDPVRKEVSVRTGGLADKSSRKTYTFDMVFGASTKQIDVYRSVVCPILDEVIMGYNCTIFAYGQTGTGKTFTMEGERSPNEEYTWEEDPLAGIIPRTLHQIFEKLTDNGTEFSVKVSLLEIYNEELFDLLNPSSDVSERLQMFDDPRNKRGVIIKGLEEITVHNKDEVYQILEKGAAKRTTAATLMNAYSSRSHSVFSVTIHMKETTIDGEELVKIGKLNLVDLAGSENIGRSGAVDKRAREAGNINQSLLTLGRVITALVERTPHVPYRESKLTRILQDSLGGRTRTSIIATISPASLNLEETLSTLEYAHRAKNILNKPEVNQKLTKKALIKEYTEEIERLKRDLAAAREKNGVYISEENFRVMSGKLTVQEEQIVELIEKIGAVEEELNRVTELFMDNKNELDQCKSDLQNKTQELETTQKHLQETKLQLVKEEYITSALESTEEKLHDAASKLLNTVEETTKDVSGLHSKLDRKKAVDQHNAEAQDIFGKNLNSLFNNMEELIKDGSSKQKAMLEVHKTLFGNLLSSSVSALDTITTVALGSLTSIPENVSTHVSQIFNMILKEQSLAAESKTVLQELINVLKTDLLSSLEMILSPTVVSILKINSQLKHIFKTSLTVADKIEDQKKELDGFLSILCNNLHELQENTICSLVESQKQCGNLTEDLKTIKQTHSQELCKLMNLWTERFCALEEKCENIQKPLSSVQENIQQKSKDIVNKMTFHSQKFCADSDGFSQELRNFNQEGTKLVEESVKHSDKLNGNLEKISQETEQRCESLNTRTVYFSEQWVSSLNEREQELHNLLEVVSQCCEASSSDITEKSDGRKAAHEKQHNIFLDQMTIDEDKLIAQNLELNETIKIGLTKLNCFLEQDLKLDIPTGTTPQRKSYLYPSTLVRTEPREHLLDQLKRKQPELLMMLNCSENNKEETIPDVDVEEAVLGQYTEEPLSQEPSVDAGVDCSSIGGVPFFQHKKSHGKDKENRGINTLERSKVEETTEHLVTKSRLPLRAQINL
In the case of B3, the “Effect on TAT-GFP microtubule scanning” value ([1]; Figure 5F) is reported as “no effect” and the “Effect on microtubule acetylation by TAT” value ([2]; Figure 5F) is reported as “no effect”.

B4: F105A TAT mutant: F105A TAT mutant defective in acetylation (protein)
chain: MEFPFDVDALFPERITVLDQHLRPPARRPGTTTPARVDLQQQIMTIIDELGKASAKAQNLSAPITSASRMQSNRHVVYILKDSSARPAGKGAIIGFIKVGYKKLAVLDDREAHNEVEPLCILDFYIHESVQRHGHGRELFQYMLQKERVEPHQLAIDRPSQKLLKFLNKHYNLETTVPQVNNFVIFEGFFAHQHRPPAPSLRATRHSRAAAVDPTPAAPARKLPPKRAEGDIKPYSSSDREFLKVAVEPPWPLNRAPRRATPPAHPPPRSSSLGNSPERGPLRPFVPEQELLRSLRLCPPHPTARLLLAADPGGSPAQRRRTRGTPPGLVAQSCCYSRHGGVNSSSPNTGNQDSKQGEQETKNRSASEEQALSQDGSGEKPMHTAPPQAPAPPAQSWTVGGDILNARFIRNLQERRSTRPW
In the case of B4, the “Effect of mutation on TAT activity” value ([11]; N≥3) is reported as “defective in acetylation”, the “Effect of mutation on TAT activity” value ([11]; N≥3, listed as Phe105) is reported as “severely impairs enzyme activity with both tubulin and microtubules” and the “Stacking of dolastatin-induced tubulin rings” value [7] is reported as “impaired in stack formation”.

B5: TAT-GFP: purified TAT-GFP for single-molecule TIRF microscopy (protein)
chain: MEFPFDVDALFPERITVLDQHLRPPARRPGTTTPARVDLQQQIMTIIDELGKASAKAQNLSAPITSASRMQSNRHVVYILKDSSARPAGKGAIIGFIKVGYKKLFVLDDREAHNEVEPLCILDFYIHESVQRHGHGRELFQYMLQKERVEPHQLAIDRPSQKLLKFLNKHYNLETTVPQVNNFVIFEGFFAHQHRPPAPSLRATRHSRAAAVDPTPAAPARKLPPKRAEGDIKPYSSSDREFLKVAVEPPWPLNRAPRRATPPAHPPPRSSSLGNSPERGPLRPFVPEQELLRSLRLCPPHPTARLLLAADPGGSPAQRRRTRGTPPGLVAQSCCYSRHGGVNSSSPNTGNQDSKQGEQETKNRSASEEQALSQDGSGEKPMHTAPPQAPAPPAQSWTVGGDILNARFIRNLQERRSTRPW
modifications: left off: GFP, end not stated, kept
In the case of B5, the “Interaction time (τ), doublecortin” value ([1]; microtubules with saturating doublecortin) is reported as 1.4 s, the “1D diffusion coefficient on microtubules” value ([1]; undecorated microtubules, MSD fit, 100 ms frames, mean, legend: fit) is reported as 0.27 µm^2/s and 0.27 ± 0.01 µm^2/s and the Scan starting position ([1]; undecorated microtubules, N=163, Figure 5D) is reported as “randomly distributed on the microtubule, showing no bias for ends”. For the same molecule, the “Interaction time (τ) on microtubules” value ([1]; undecorated microtubules, exponential fit corrected for photobleaching, N=269) was 1.5 s and 1.5 ± 0.3 s, the “Scanning on S. cerevisiae microtubules” value [12] was “do not observe TAT-GFP scanning” and the “Activity of GFP fusion vs untagged protein” value ([2]; Figure S5) was “comparable to that of the untagged protein”.

B6: bead-coupled TAT: C-terminally biotinylated TAT construct coupled to streptavidin beads 1 µm in diameter (protein, UniProt Q5SQI0 1-421, looked up)
Alpha-tubulin …: MEFPFDVDALFPERITVLDQHLRPPARRPGTTTPARVDLQQQIMTIIDELGKASAKAQNLSAPITSASRMQSNRHVVYILKDSSARPAGKGAIIGFIKVGYKKLFVLDDREAHNEVEPLCILDFYIHESVQRHGHGRELFQYMLQKERVEPHQLAIDRPSQKLLKFLNKHYNLETTVPQVNNFVIFEGFFAHQHRPPAPSLRATRHSRAAAVDPTPAAPARKLPPKRAEGDIKPYSSSDREFLKVAVEPPWPLNRAPRRATPPAHPPPRSSSLGNSPERGPLRPFVPEQELLRSLRLCPPHPTARLLLAADPGGSPAQRRRTRGTPPGLVAQSCCYSRHGGVNSSSPNTGNQDSKQGEQETKNRSASEEQALSQDGSGEKPMHTAPPQAPAPPAQSWTVGGDILNARFIRNLQERRSTRPW
modifications: C-terminal biotin, streptavidin beads
For B6, the “Reduction of activity with microtubules on bead coupling” value [13] was ~89% and the “Activity with tubulin when bead-coupled” value [14] was “retained activity with tubulin”.
